HCV NS3 hel inh: HCV NS3 helicase inhibition. AID 1800. 290,000 compounds, 0.56% hits. inhibition, % at 10.9 µM. NS3 helicase DNA unwinding, Cy5 molecular beacon fluorescence;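 active means inhibition above the mean of all tested compounds plus 3 SD, set per campaign, cut at about 35% in these data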;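 further: 0% = DMSO wells and 100% = thioflavine S control wells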
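Compound dosing – single dose, 10.9 µM nominal final, DMSO 0.8% final · System – NS3 helicase fragment of HCV · Buffer or medium – MOPS pH 6.5, MgCl2, DTT, Tween20, BSA · Signal – Cy5 beacon fluorescence read at start and 1 h · Also added – annealed dual-labelled DNA beacon duplex, ATP-started · Schedule – 1 h at 25 °C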
UBC9 SUMO inh: inhibitors of human SUMOylation (UBC9). HTRF SUMOylation assay, SAE1/SAE2 + UBC9, in vitro. inhibition, % at 35 µM. 290,000 compounds, 0.36% hits. AID 2006; in the data active means inhibition above about 50%, passing the limit was not always enough
Target sequence (P63279 whole entry, looked up): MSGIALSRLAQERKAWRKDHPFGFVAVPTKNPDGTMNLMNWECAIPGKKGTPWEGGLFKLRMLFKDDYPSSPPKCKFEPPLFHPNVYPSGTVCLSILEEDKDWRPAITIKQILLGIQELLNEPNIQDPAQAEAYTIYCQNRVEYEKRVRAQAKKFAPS
DNA FID counter: fluorescent intercalator displacement, NS3 helicase counter-screen | DNA fluorescent intercalator displacement, fluorescence | 290,000 compounds, 0.17% hits | AID 1845 | inhibition, % at 7.9 µM; in the data active means inhibition above about 37%;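 further: 0% = vehicle and 100% = reference compound; higher means more ethidium bromide displaced from hairpin DNA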
IMP-1 inh-1: blocks Pseudomonas aeruginosa IMP-1 metallo-beta-lactamase; purified IMP-1, nitrocefin hydrolysis, epi-absorbance fluorescence; inhibition, % at 5.6 µM; 290,000 compounds, 0.45% hits;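 active means inhibition above the mean plus 3 SD of all compounds in the same screening run, cut at about 4.5% in these data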;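 further: 0% = IMP-1 with DMSO and 100% = DMSO wells lacking enzyme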
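System: Purified IMP-1 | Read-out basis: Percent enzyme inhibition | Controls: IMP-1 with DMSO as 0%, enzyme-free DMSO as 100% | Replicates: One well per compound | Doses: 5.6 µM nominal single concentration | Detection: Epi-absorbance fluorescence, 480 nm excitation, 530 nm emission | Incubation: 25 °C, 15 min preincubation, 25 min reaction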
VIM-2 inh: inhibitors of Pseudomonas aeruginosa VIM-2 metallo-beta-lactamase; purified VIM-2, nitrocefin hydrolysis, epi-absorbance fluorescence; inhibition, % at 5.6 µM; 290,000 compounds, 0.89% hits; AID 1527;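 active means inhibition above the mean of all tested compounds plus 3 SD, cutoff set per screening run, cut at about 7.5% in these data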;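 further: red hydrolysis product quenches plate fluorescence so inhibitors raise well fluorescence; 0% = enzyme with DMSO and 100% = DMSO without enzyme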
IMP-1 inh-2: blocks IMP-1 metallo-beta-lactamase in VIM-2 selectivity screen | shares compounds with VIM-2 inh | purified IMP-1, nitrocefin hydrolysis, epi-absorbance fluorescence | inhibition, % at 5.6 µM | 1,300 tested, under 10 active | AID 1856; call rule not given here;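 further: 0% = enzyme with vehicle and 100% = vehicle without enzyme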
VIM-2 FRET ctr: VIM-2 FRET inhibition, artifact counter-screen; shares compounds with VIM-2 inh; purified VIM-2, CCF2 FRET substrate hydrolysis; inhibition, % at 5.6 µM; 1,300 compounds, 23% hits; AID 1857;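 active means inhibition above the mean of all tested compounds plus 3 SD, cut at about 19% in these data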;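 further: 0% = VIM-2 plus DMSO and 100% = no enzyme wells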
TEM-1 inh: TEM-1 inhibition, counter-screen for VIM-2 inhibitors; 1,300 compounds, 3% hits; Purified TEM-1, nitrocefin hydrolysis, epi-absorbance fluorescence; AID 1866; shares compounds with VIM-2 inh; inhibition, % at 5.6 µM;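 active means inhibition above that campaign's mean inhibition plus 3 SD, cut at about 0.46% in these data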;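 further: 0% = TEM-1 with DMSO and 100% = TEM-1 with 100 µM potassium clavulanate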
Target sequence (P62593 whole entry, looked up): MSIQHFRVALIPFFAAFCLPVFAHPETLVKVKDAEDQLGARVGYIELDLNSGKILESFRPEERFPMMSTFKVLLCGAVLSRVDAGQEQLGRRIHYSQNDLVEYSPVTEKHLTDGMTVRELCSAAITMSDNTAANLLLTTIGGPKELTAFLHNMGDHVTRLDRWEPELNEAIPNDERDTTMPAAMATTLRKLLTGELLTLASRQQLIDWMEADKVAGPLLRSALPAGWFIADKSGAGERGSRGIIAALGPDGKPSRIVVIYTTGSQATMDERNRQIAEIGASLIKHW
VIM-2 confirm 2: confirmation of P. aeruginosa VIM-2 metallo-beta-lactamase inhibitors | shares compounds with VIM-2 inh | purified VIM-2, nitrocefin hydrolysis, epi-absorbance | inhibition, % at 5.6 µM | 1,300 compounds, 96% hits | AID 2187;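 active means inhibition of the VIM-2 beta-lactamase enzyme above about 11% from the earlier first-round screen, limit read from the data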;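 further: 0% = VIM-2 with DMSO and 100% = buffer wells without enzyme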
* hit, by the source's call; x = not tested or not shown. Shown are actives, neighbours in structure and some others; about 2.1% of the full set was active somewhere.

SMILES	HCV NS3 hel inh	UBC9 SUMO inh	DNA FID counter	IMP-1 inh-1	VIM-2 inh	IMP-1 inh-2	VIM-2 FRET ctr	TEM-1 inh	VIM-2 confirm 2
CCCc1cc(=O)oc2c(C)c(OCC(=O)NC3CC(C)(C)NC(C)(C)C3)ccc12	-8.4	x	21.1	-2.1	6.9	x	x	x	x
CC(C)C(NC(=O)c1ccc(C(C)(C)C)cc1)C(=O)NCCc1ccccn1 (stereo not given)	5.5	-10.8	-29.3	0.5	1.4	x	x	x	x
COc1ccc(Cc2nnc(NC(=O)C3CCCO3)s2)cc1OC (stereo not given)	3.5	7.0	-4.0	-1.8	56.0*	-2.2	-0.5	-1.7	6.3
CCCCn1nc(NC(=O)CC)c2cc3cc(OC)ccc3nc21	-8.1	13.0	-25.0	-2.8	0.2	x	x	x	x
CCCCN(CC)CCNC(=O)c1cc2c(=O)n(CC)c3ccccc3c2s1	-13.9	-4.9	18.8	-1.6	14.0*	-2.6	-3.5	-5.0	18.7*
CCOC(=O)C1CCCN(S(=O)(=O)c2cnc(Cl)c(Br)c2)C1 (stereo not given)	20.5	14.9	-33.4	-4.2	-0.9	x	x	x	x
COc1ccccc1C(=O)Nc1nnc(SCC(=O)NCC2CCCO2)s1 (stereo not given)	5.1	14.9	-15.3	0.0	15.5*	-3.2	32.6*	-6.1	20.9*
O=C(COc1ccc2c3c(c(=O)oc2c1)CCC3)NCc1ccccn1	3.5	7.3	-28.3	1.4	17.3*	-3.3	-0.6	-6.6	23.3*
CN(c1ccccc1)c1ccc(/C=C(\CCC(=O)O)c2nc3ccccc3s2)cc1[N+](=O)[O-]	15.1	x	-18.5	-2.9	0.7	x	x	x	x
CC(Oc1cc2oc(=O)c3c(c2cc1Cl)CCC3)C(=O)NCCN1CCOCC1 (stereo not given)	-1.0	11.6	-16.4	-3.7	13.4*	-2.6	-4.9	-2.5	23.4*
COC(=O)c1ccc(CN2[C@H](C(=O)OC)C[C@@]3(O)[C@@H](O)[C@@H](O)[C@@H](O)C[C@@H]23)cc1	x	13.7	x	x	x	x	x	x	x
CCOc1ccc(Nc2ncnc3c2cnn3C)cc1	10.8	1.5	-4.1	-2.9	-2.6	x	x	x	x
O=C(NCCc1csc(-c2ccc(Cl)cc2)n1)c1ccco1	-4.7	0.8	-26.3	-3.6	-0.1	x	x	x	x
NC(=O)COc1cc2oc(=O)c3c(c2cc1Cl)CCCC3	-11.2	14.0	-14.1	-0.2	14.3*	-2.6	-2.7	-3.3	19.1*
CC1CCN(c2ccccc2NC(=S)NC(=O)c2cccs2)CC1	2.0	-4.9	-10.4	-4.5	-2.3	x	x	x	x
CNCc1cc(Br)c(OCC(=O)Nc2ccccc2OC)c(OC)c1	-17.1	7.5	19.3	-2.2	12.7*	-3.5	1.3	-4.1	26.8*
COc1ccc(C2=NC(=O)NC2c2ccc(OC)cc2)cc1 (stereo not given)	-10.7	8.4	-9.5	-0.7	0.6	x	x	x	x
O=C1Nc2ccccc2S/C1=C\C(=O)N1CCCC1	-1.6	15.6	-11.1	-1.3	-1.5	x	x	x	x
O=CN1CCN(C(=O)c2ccc(-c3nc4ccccc4s3)s2)CC1	10.0	-1.1	-20.1	-2.0	-1.3	x	x	x	x
Cc1cccc(NC(=S)N2CCN(C(=O)c3ccco3)CC2)c1C	-1.4	2.8	-11.4	-3.6	-3.5	x	x	x	x
Cc1nc(-c2ccccn2)nc(N2CCOCC2)c1Cl	28.9	-26.7	-4.7	-11.7	17.6*	-3.4	-23.2	-5.4	30.1*
COC(=O)c1ccc(C(c2c(C)n(C)n(-c3ccccc3)c2=O)c2c(C)n(C)n(-c3ccccc3)c2=O)cc1	-13.4	-2.0	-29.0	-4.0	-1.5	x	x	x	x
Nn1c(Cc2cccc3ccccc23)nnc1SCc1ccc(Cl)c(Cl)c1	-15.8	-50.2	-22.6	-0.9	-4.3	x	x	x	x
COC(=O)C1=C(O)/C(=C\c2ccc(CNS(=O)(=O)c3ccccc3)o2)N=C1C	33.0	24.2	-16.0	-3.3	-0.7	x	x	x	x
COc1ccc(OC)c(NC(=O)CSc2ccc3nnc(-c4ccccn4)n3n2)c1	-0.5	11.6	-15.5	-1.8	-0.8	x	x	x	x
SMILES	HCV NS3 hel inh	UBC9 SUMO inh	DNA FID counter	IMP-1 inh-1	VIM-2 inh	IMP-1 inh-2	VIM-2 FRET ctr	TEM-1 inh	VIM-2 confirm 2
Cc1cccc2sc(NC(=O)c3ccc(NS(=O)(=O)c4cccs4)cc3)nc12	4.1	8.3	-5.8	0.1	0.7	x	x	x	x
Cc1c(OCC(=O)NC2CC(C)(C)NC(C)(C)C2)ccc2c1oc(=O)c1ccccc12	-53.2	30.4	31.9	0.8	27.4*	-0.8	0.7	-14.6	39.7*
Cn1nc(-c2ccc(OCC(=O)Nc3cccnc3)cc2)c2ccccc2c1=O	6.4	-12.7	-20.0	-3.4	20.4*	-4.0	1.7	-7.2	30.9*
C=C(C)CNC(=S)N/N=C(\C)c1ccc(-n2ccnc2)cc1	-6.7	2.4	-11.8	-4.6	78.9*	-2.8	-8.2	-9.4	87.7*
Cc1nc(-c2ccccn2)nc(N(C)c2ccccc2)c1Cl	-12.3	6.5	-34.8	-5.6	21.1*	-4.5	-52.3	-6.0	33.5*
CN1CCN(c2ccccc2NC(=O)c2sc3ccccc3c2Cl)CC1	-38.5	11.7	12.9	-2.3	16.0*	-1.5	-0.2	-7.4	39.5*
COc1cccc(-c2nnc3sc(-c4ccccn4)nn23)c1	-6.8	30.5	-9.0	-2.6	14.9*	-3.9	-1.9	-7.4	23.3*
CCN1CCN(CCNC(=O)c2cc(Cl)c(NC(=O)C3=C(C)OCCS3)cc2OC)CC1	-14.3	4.3	16.1	-3.3	23.8*	-2.5	3.8	-9.6	33.1*
CC(C)c1cc(N2CCN(C(=O)c3ccco3)CC2)n2c(nc3ccccc32)c1C#N	-1.6	39.7	-16.2	-0.5	14.9*	-3.5	-5.9	-4.6	31.9*
Cc1c(OCC(=O)NC2CC(C)(C)NC(C)(C)C2)ccc2c3c(c(=O)oc12)CCC3	-2.3	7.5	38.6*	-3.5	32.3*	-1.1	0.8	-12.9	44.2*
Cc1ccc(N2C(S)=C(C#N)C(=O)NC2c2cccs2)cc1 (stereo not given)	8.8	1.7	-4.6	-0.7	1.8	x	x	x	x
CCCOCC(O)CC(Cc1ccccc1)C(=O)NN (stereo not given)	-0.6	23.8	-35.0	-4.0	-3.7	x	x	x	x
COc1c2c(cc3ccc(=O)oc13)CCO2	-11.4	32.0	0.3	-3.9	-3.1	x	x	x	x
CCCn1c(C(C)C)n[nH]c1=S	-4.2	-3.7	-2.1	-2.7	26.4*	-3.7	54.1*	-6.9	35.3*
COc1ccc(-c2cc3c(=O)n(CC(=O)N4CCN(C)CC4)ncn3n2)cc1	1.1	23.1	-3.3	-5.1	16.7*	-3.0	-2.1	-5.1	30.5*

Screening results: PubChem BioAssay, several laboratories
